Assay results: ChEMBL document CHEMBL2346607, “Borrelidin analogues with antimalarial activity: design, synthesis and biological evaluation against Plasmodium falciparum parasites” (Bioorg Med Chem Lett, 2013)
Converted amounts (≈) assume the structure as drawn.

Legend:
[1] = Selectivity index, ratio of IC50 for human […] cells to IC50 for Plasmodium falciparum FCR-3; type: toxicity, cell-based; settings: […] cells (cytotoxicity) versus Plasmodium falciparum FCR-3, read-out: Ratio IC50
How it was run: (§1)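 SI is the MRC-5 cytotoxicity IC50 (ng/mL) divided by the antimalarial IC50 (ng/mL) against the FCR3 or K1 strain. Both IC50s come from the same in vitro test series.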

Plasmodium falciparum [2] = assay: Antimalarial activity against Plasmodium falciparum K1 infected in human erythrocytes after 72 hrs by lactate dehydrogenase assay; type: functional, organism-based; settings: K1, 72 h
How it was run: (§2)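 In vitro assay against the P. falciparum strains K1 (drug-resistant) and FCR3 (drug-sensitive). The value is reported as an IC50 in ng/mL.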

Plasmodium falciparum [3] = assay: Antimalarial activity against Plasmodium falciparum FCR-3 infected in human erythrocytes after 72 hrs by lactate dehydrogenase assay; type: functional, cell-based; settings: FCR-3/Gambia; how it was run: as §2
[4] = Selectivity index, ratio of IC50 for human […] cells to IC50 for Plasmodium falciparum K1; type: toxicity, cell-based; settings: MCR5 cells (cytotoxicity) versus Plasmodium falciparum K1, read-out: Ratio IC50; how it was run: as §1
[5] = Cytotoxicity against human […] cells after 7 days by MTT assay; type: cell-based; settings: 168 h
How it was run: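 Cytotoxicity was tested on MRC-5, a human diploid embryonic cell line. The value is reported as an IC50 in ng/mL.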

SMILES	IC50 (Plasmodium falciparum [2])	IC50 (Plasmodium falciparum [3])	selectivity ratio [1]	selectivity ratio [4]	IC50 [5]
COC(=O)[C@@H]1CCC[C@H]1[C@@H]1C/C=C/C=C(/C#N)[C@H](O)[C@@H](C)C[C@H](C)C[C@H](C)C[C@H](C)[C@@H](O)CC(=O)O1	10 ng/mL (≈ 0.0199 µM)	10 ng/mL (≈ 0.0199 µM)	1460	1460	14.6 µg/mL (≈ 29 µM)
CCCSC(=O)[C@@H]1CCC[C@H]1[C@@H]1C/C=C/C=C(/C#N)[C@H](O)[C@@H](C)C[C@H](C)C[C@H](C)C[C@H](C)[C@@H](O)CC(=O)O1	167 ng/mL (≈ 0.305 µM)	280 ng/mL (≈ 0.511 µM)	12	20	3.4 µg/mL (≈ 6.21 µM)
C[C@@H]1C[C@H](C)C[C@H](C)[C@@H](O)CC(=O)O[C@H]([C@@H]2CCC[C@H]2C(=O)O)CCCCC(C#N)[C@H](O)[C@@H](C)C1 (stereo not given in full)	130 ng/mL (≈ 0.263 µM)	130 ng/mL (≈ 0.263 µM)	102	102	
C[C@@H]1C[C@H](C)C[C@H](C)[C@@H](O)CC(=O)O[C@H]([C@@H]2CCC[C@H]2C(=O)OCc2cn(C34CC5CC(CC(C5)C3)C4)nn2)C/C=C/C=C(/C#N)[C@H](O)[C@@H](C)C1	70 ng/mL (≈ 0.0993 µM)	168 ng/mL (≈ 0.238 µM)	16	39	2.7 µg/mL (≈ 3.83 µM)
C[C@@H]1C[C@H](C)C[C@H](C)[C@@H](O)CC(=O)O[C@H]([C@@H]2CCC[C@H]2C(=O)NCC(=O)O)C/C=C/C=C(/C#N)[C@H](O)[C@@H](C)C1	21 ng/mL (≈ 0.0384 µM)	31 ng/mL (≈ 0.0567 µM)	1900	2850	58.9 µg/mL (≈ 108 µM)
C[C@@H]1C[C@H](C)C[C@H](C)[C@@H](O)CC(=O)O[C@H]([C@@H]2CCC[C@H]2C(=O)N[C@@H](C)C(=O)O)C/C=C/C=C(/C#N)[C@H](O)[C@@H](C)C1		13 ng/mL (≈ 0.0232 µM)	4190		
C#CCOC(=O)[C@@H]1CCC[C@H]1[C@@H]1C/C=C/C=C(/C#N)[C@H](O)[C@@H](C)C[C@H](C)C[C@H](C)C[C@H](C)[C@@H](O)CC(=O)O1	2.6 ng/mL (≈ 0.00493 µM)	5 ng/mL (≈ 0.00948 µM)	240	462	1.2 µg/mL (≈ 2.27 µM)
C[C@@H]1CC[C@H]2[C@@H](C)C(=O)O[C@@H]3O[C@@]4(C)CC[C@@H]1[C@]32OO4 [ARTEMISININ]			7530	7530	45.2 µg/mL (≈ 160 µM)
CCN(CC)CCCC(C)Nc1ccnc2cc(Cl)ccc12 (stereo not given) [CHLOROQUINE]					18.6 µg/mL (≈ 58.1 µM)
C[C@@H]1C[C@H](C)C[C@H](C)[C@@H](O)CC(=O)O[C@H]([C@@H]2CCC[C@H]2C(=O)OCCN(C)C)C/C=C/C=C(/C#N)[C@H](O)[C@@H](C)C1	0.31 ng/mL (≈ 0.000553 µM)	0.24 ng/mL (≈ 0.000428 µM)	750	581	0.18 µg/mL (≈ 0.321 µM)
C[C@@H]1C[C@H](C)C[C@H](C)[C@@H](O)CC(=O)O[C@H]([C@@H]2CCC[C@H]2C(=O)OCc2cn(-c3cnc4ccccc4c3)nn2)C/C=C/C=C(/C#N)[C@H](O)[C@@H](C)C1	0.067 ng/mL (≈ 9.6e-05 µM)	0.079 ng/mL (≈ 0.000113 µM)	13400	15600	1.05 µg/mL (≈ 1.5 µM)
C[C@@H]1C[C@H](C)C[C@H](C)[C@@H](O)CC(=O)O[C@H]([C@@H]2CCC[C@H]2C(=O)O)C/C=C/C=C(/C#N)[C@H](O)[C@@H](C)C1 [BORRELIDIN]	0.93 ng/mL (≈ 0.0019 µM)	0.88 ng/mL (≈ 0.0018 µM)	228	216	0.201 µg/mL (≈ 0.41 µM)
CCCOC(=O)[C@@H]1CCC[C@H]1[C@@H]1C/C=C/C=C(/C#N)[C@H](O)[C@@H](C)C[C@H](C)C[C@H](C)C[C@H](C)[C@@H](O)CC(=O)O1	90.4 ng/mL (≈ 0.17 µM)	78.8 ng/mL (≈ 0.148 µM)	232	202	18.2 µg/mL (≈ 34.2 µM)
C[C@@H]1C[C@H](C)C[C@H](C)[C@@H](O)CC(=O)O[C@H]([C@@H]2CCC[C@H]2C(=O)Sc2ccccc2)C/C=C/C=C(/C#N)[C@H](O)[C@@H](C)C1	107 ng/mL (≈ 0.184 µM)	160 ng/mL (≈ 0.275 µM)	6	9	0.98 µg/mL (≈ 1.68 µM)
C[C@@H]1C[C@H](C)C[C@H](C)[C@@H](O)CC(=O)O[C@H]([C@@H]2CCC[C@H]2C(=O)N[C@@H](Cc2ccc(O)cc2)C(=O)O)C/C=C/C=C(/C#N)[C@H](O)[C@@H](C)C1	163 ng/mL (≈ 0.25 µM)	170 ng/mL (≈ 0.26 µM)	197	206	33.4 µg/mL (≈ 51.2 µM)
C[C@@H]1C[C@H](C)C[C@H](C)[C@@H](O)CC(=O)O[C@H]([C@@H]2CCC[C@H]2C(=O)OCCN2CCOCC2)C/C=C/C=C(/C#N)[C@H](O)[C@@H](C)C1	0.62 ng/mL (≈ 0.00103 µM)	0.43 ng/mL (≈ 0.000713 µM)	604	419	0.26 µg/mL (≈ 0.431 µM)
CC(=O)O[C@H]1CC(=O)O[C@H]([C@@H]2CCC[C@H]2C(=O)O)C/C=C/C=C(/C#N)[C@H](OC(C)=O)[C@@H](C)C[C@H](C)C[C@H](C)C[C@@H]1C	107 ng/mL (≈ 0.186 µM)	120 ng/mL (≈ 0.209 µM)	464	522	55.7 µg/mL (≈ 97.1 µM)
C[C@@H]1C[C@H](C)C[C@H](C)[C@@H](O)CC(=O)O[C@H]([C@@H]2CCC[C@H]2C(=O)OCc2cn(-c3ccc(C(=O)O)cc3)nn2)C/C=C/C=C(/C#N)[C@H](O)[C@@H](C)C1	37.8 ng/mL (≈ 0.0547 µM)	48.5 ng/mL (≈ 0.0702 µM)	209	267	10.1 µg/mL (≈ 14.6 µM)
C[C@@H]1C[C@H](C)C[C@H](C)[C@@H](O)CC(=O)O[C@H]([C@@H]2CCC[C@H]2C(=O)OCc2cn(CSc3ccccc3)nn2)C/C=C/C=C(/C#N)[C@H](O)[C@@H](C)C1	0.031 ng/mL (≈ 4.47e-05 µM)	0.85 ng/mL (≈ 0.00123 µM)	19800	542000	16.8 µg/mL (≈ 24.2 µM)

Continued, in another order:

IC50 (Plasmodium falciparum [2])	IC50 (Plasmodium falciparum [3])	SMILES	selectivity ratio [1]	selectivity ratio [4]	IC50 [5]
140 ng/mL (≈ 0.243 µM)	200 ng/mL (≈ 0.347 µM)	C[C@@H]1C[C@H](C)C[C@H](C)[C@@H](O)CC(=O)O[C@H]([C@@H]2CCC[C@H]2C(=O)N[C@@H](CO)C(=O)O)C/C=C/C=C(/C#N)[C@H](O)[C@@H](C)C1	> 500	> 714	> 1000 µg/mL
24.6 ng/mL (≈ 0.0424 µM)	20.5 ng/mL (≈ 0.0354 µM)	C[C@@H]1C[C@H](C)C[C@H](C)[C@@H](O)CC(=O)O[C@H]([C@@H]2CCC[C@H]2C(=O)OCc2ccccc2)C/C=C/C=C(/C#N)[C@H](O)[C@@H](C)C1	198	165	4.05 µg/mL (≈ 6.99 µM)
77.7 ng/mL (≈ 0.147 µM)	39.2 ng/mL (≈ 0.074 µM)	C=CCOC(=O)[C@@H]1CCC[C@H]1[C@@H]1C/C=C/C=C(/C#N)[C@H](O)[C@@H](C)C[C@H](C)C[C@H](C)C[C@H](C)[C@@H](O)CC(=O)O1	118	59.6	4.63 µg/mL (≈ 8.74 µM)
67.8 ng/mL (≈ 0.131 µM)	23.3 ng/mL (≈ 0.045 µM)	CCOC(=O)[C@@H]1CCC[C@H]1[C@@H]1C/C=C/C=C(/C#N)[C@H](O)[C@@H](C)C[C@H](C)C[C@H](C)C[C@H](C)[C@@H](O)CC(=O)O1	939	323	21.9 µg/mL (≈ 42.3 µM)
18 ng/mL (≈ 0.0299 µM)	12 ng/mL (≈ 0.0199 µM)	CC[C@H](C)[C@H](NC(=O)[C@@H]1CCC[C@H]1[C@@H]1C/C=C/C=C(/C#N)[C@H](O)[C@@H](C)C[C@H](C)C[C@H](C)C[C@H](C)[C@@H](O)CC(=O)O1)C(=O)O	5330	3200	64 µg/mL (≈ 106 µM)
59 ng/mL (≈ 0.108 µM)	72 ng/mL (≈ 0.131 µM)	CC(C)SC(=O)[C@@H]1CCC[C@H]1[C@@H]1C/C=C/C=C(/C#N)[C@H](O)[C@@H](C)C[C@H](C)C[C@H](C)C[C@H](C)[C@@H](O)CC(=O)O1	142	172	10.2 µg/mL (≈ 18.6 µM)
8 ng/mL (≈ 0.015 µM)	10 ng/mL (≈ 0.0187 µM)	CCSC(=O)[C@@H]1CCC[C@H]1[C@@H]1C/C=C/C=C(/C#N)[C@H](O)[C@@H](C)C[C@H](C)C[C@H](C)C[C@H](C)[C@@H](O)CC(=O)O1	1340	1570	12.7 µg/mL (≈ 23.8 µM)
2.9 ng/mL (≈ 0.00448 µM)	4.8 ng/mL (≈ 0.00741 µM)	C[C@@H]1C[C@H](C)C[C@H](C)[C@@H](O)CC(=O)O[C@H]([C@@H]2CCC[C@H]2C(=O)OCc2cn(-c3cccnc3)nn2)C/C=C/C=C(/C#N)[C@H](O)[C@@H](C)C1	86	143	0.41 µg/mL (≈ 0.633 µM)
580 ng/mL (≈ 0.961 µM)	810 ng/mL (≈ 1.34 µM)	C[C@@H]1C[C@H](C)C[C@H](C)[C@@H](O)CC(=O)O[C@H]([C@@H]2CCC[C@H]2C(=O)N[C@@H](CC(N)=O)C(=O)O)C/C=C/C=C(/C#N)[C@H](O)[C@@H](C)C1	> 124	> 172	> 1000 µg/mL
163 ng/mL (≈ 0.29 µM)	170 ng/mL (≈ 0.303 µM)	CCCCSC(=O)[C@@H]1CCC[C@H]1[C@@H]1C/C=C/C=C(/C#N)[C@H](O)[C@@H](C)C[C@H](C)C[C@H](C)C[C@H](C)[C@@H](O)CC(=O)O1	12	12	2 µg/mL (≈ 3.56 µM)
